# TRPC6 activator – mouse TRPC6 channel activation; Q61143; HEK293-TRPC6 membrane potential dye fluorescence; stronger effect = higher value; B-score at 10 µM; actives 0.13% (n = 310,000);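 active = B-score of the integrated fluorescence ratio above library mean plus 3 SD, and starting fluorescence ratio within library mean plus 5 SD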;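 note: higher score means more depolarization so channel activation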
# Target sequence (Q61143 whole entry, looked up): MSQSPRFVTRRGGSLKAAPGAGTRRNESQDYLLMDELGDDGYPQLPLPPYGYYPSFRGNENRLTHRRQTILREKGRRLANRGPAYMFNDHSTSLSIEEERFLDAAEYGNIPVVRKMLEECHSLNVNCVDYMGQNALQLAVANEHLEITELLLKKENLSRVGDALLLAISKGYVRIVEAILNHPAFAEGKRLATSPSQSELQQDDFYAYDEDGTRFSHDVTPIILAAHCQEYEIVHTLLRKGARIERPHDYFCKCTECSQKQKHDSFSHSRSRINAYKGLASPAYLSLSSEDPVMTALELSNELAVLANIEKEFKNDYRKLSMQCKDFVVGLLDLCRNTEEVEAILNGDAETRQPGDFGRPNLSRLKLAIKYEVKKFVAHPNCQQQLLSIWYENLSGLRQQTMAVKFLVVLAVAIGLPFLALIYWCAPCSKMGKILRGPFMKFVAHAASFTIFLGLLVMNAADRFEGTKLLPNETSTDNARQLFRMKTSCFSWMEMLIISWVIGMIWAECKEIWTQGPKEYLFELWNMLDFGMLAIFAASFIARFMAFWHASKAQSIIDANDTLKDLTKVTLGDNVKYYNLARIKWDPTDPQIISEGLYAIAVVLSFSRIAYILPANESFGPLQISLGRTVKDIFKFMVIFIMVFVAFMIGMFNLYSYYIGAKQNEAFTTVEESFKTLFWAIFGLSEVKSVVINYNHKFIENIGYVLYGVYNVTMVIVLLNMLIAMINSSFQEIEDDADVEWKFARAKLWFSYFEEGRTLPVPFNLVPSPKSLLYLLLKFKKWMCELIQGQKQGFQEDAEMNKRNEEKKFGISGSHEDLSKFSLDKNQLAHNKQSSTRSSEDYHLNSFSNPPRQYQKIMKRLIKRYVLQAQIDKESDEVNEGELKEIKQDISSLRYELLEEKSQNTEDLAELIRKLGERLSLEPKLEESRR
# TRPC6 inhibitor – mouse TRPC6 channel inhibition; AID 2553; actives 1.1% (n = 310,000); HEK293-TRPC6, membrane potential dye, ACh-evoked depolarization; stronger effect = lower value; B-score at 10 µM; Q61143;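 active = B-score under library mean minus 3 SD, initial fluorescence not abnormally high, positive integrated signal ratio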;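 note: B-score derived from integrated fluorescence ratio over the kinetic read; more negative B-score means stronger inhibition of depolarization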
# TRPC4 potent – allosterically enhances the mouse TRPC4 cation channel; Q9QUQ5; HEK293 TRPC4beta/mu-opioid, DAMGO EC20, Fluo-4 Ca2+ flux; stronger effect = higher value; B-score at 10 µM; actives 0.42% (n = 310,000); AID 2227;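 active = B-score of calcium response area above 5 SD of library B-scores, with initial fluorescence ratio within 5 SD of library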;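 note: B-score of integrated fluorescence ratio over time as area under calcium response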
# TRPC4 act – opens the mouse TRPC4 cation channel. HEK293 TRPC4beta/mu-opioid, Fluo4 calcium fluorescence; stronger effect = higher value. actives 0.49% (n = 310,000). AID 2237. B-score at 10 µM;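 active = B-score above 5 SD of library B-scores, and initial fluorescence ratio not above library mean plus 5 SD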;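 note: positive B-score marks a calcium rise read as TRPC4 activation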
#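 Assay system – TRPC4beta and mu-opioid receptor HEK293 stable cells · Measured by – Fluo4 fluorescence, kinetic · Schedule – dye loading 45 min room temperature, 110 s kinetic read · Read-out – B-scored integrated calcium fluorescence ratio · Controls – buffer and maximal DAMGO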
# TRPC4 block – TRPC4 (mouse) channel inhibition; Q9QUQ5; HEK293 TRPC4beta/mu-opioid, DAMGO-evoked Fluo4 calcium flux; stronger effect = lower value; B-score at 10 µM; actives 0.39% (n = 300,000);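 active = B-score over 3 SD under the library average, no early fluorescence shift, positive overall ratio signal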
#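 Assay system: TRPC4beta/mu-opioid receptor HEK293 cell line; compound dosing: single concentration per test compound; detection: Fluo4 Ca2+ flux fluorescence; evaluation: per-well B score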
# The depositor's hits bear a star; i = inactive; . = no result shown. Hits are enriched below; roughly 2.3% of the tested compounds scored in any of these assays.
SMILES,TRPC6 activator,TRPC6 inhibitor,TRPC4 potent,TRPC4 act,TRPC4 block
COc1ccccc1Nc1nc(NCCO)c2ccccc2n1,i,i,i,i,i
Cc1ccc(C2=NN(CC(=O)NCCC(C)C)C(=O)CC2)cc1,i,i,i,i,i
CS(=O)(=O)Nc1cc2c3c(c1)CCC(=O)N3CCC2,i,i,i,i,i
COC(=O)[C@@]12CCCN1[C@H](c1ccc(-c3ccc(OC)cc3)cc1)[C@@H]1C(=O)N(C)C(=O)[C@@H]12,i,i,24*,i,i
N#Cc1cnn(Cc2ccc(Cl)cc2)c1N,i,i,i,i,.
CC(=O)Nc1ccccc1OCC(=O)c1cc(C)n(Cc2cccs2)c1C,i,i,i,72*,i
O=C(CN1CCC(C(=O)c2ccc(F)cc2)CC1)Nc1ccccc1Cl,i,i,i,i,i
CCOC(=O)Cc1csc(NC(=O)NC2(C(F)(F)F)Oc3ccc(Cl)cc3O2)n1 (stereo unspecified),i,i,i,i,i
NCC(c1ccc(Cl)cc1Cl)c1c[nH]c2ccccc12 (stereo unspecified),i,i,26*,i,i
Nn1cnc2cc3ccccc3cc2c1=O,i,i,i,i,i
Cc1ccnc(Cc2ccccc2)n1,i,i,i,i,i
CC(C)[C@H](Nc1ccc(C(F)(F)F)cc1[N+](=O)[O-])C(=O)O,i,i,i,i,i
O=S(=O)(Nc1ccc(Br)cn1)c1ccc(Cl)s1,i,i,i,i,i
O=C(CSc1nnc(-c2ccc(Cl)cc2Cl)n1C1CCCCC1)NC1CCS(=O)(=O)C1 (stereo unspecified),i,i,i,i,-6*
CC(=O)Nc1ccc(NC(=O)CSc2nc(N)c(NC(=O)c3ccccc3F)c(=O)[nH]2)cc1,i,i,i,i,i
Cc1cc(C)cc(NC(=O)C2C3C=CC4(O3)C2C(=O)N(CCN2CCCCC2)C4C(=O)NC2CCCCC2)c1 (stereo unspecified),i,i,i,i,i
COc1cc2c(cc1OC)CN(C(=O)CN1C(=O)c3ccc([N+](=O)[O-])cc3C1=O)CC2,i,i,i,i,i
Cc1ccc2oc(C(=O)N(Cc3ccccc3)C3CCS(=O)(=O)C3)c(C)c2c1 (stereo unspecified),i,i,i,43*,i
Cc1ccc(C(=O)NC(=S)NNC(=O)c2ccccc2)cc1,i,i,i,90*,i
CCn1c(=O)c(C(=O)NNC(=O)c2ccccc2Cl)c(O)c2ccccc21,i,i,i,51*,i
CC1=NN(c2ccccc2)C(=O)/C1=C\C=C1\N(C)c2ccccc2C1(C)C,i,i,i,58*,i
COc1ccc(OC)c(Nc2c3c(nc4ccccc24)CCC3)c1,i,i,i,i,-5*
CC(C)(CO)NCC(O)COc1ccc2c(c1)CCC2 (stereo unspecified),i,i,i,i,i
O=C(NCc1ccccc1)c1noc2c1CCCCC2,i,i,i,i,i
Cc1c(Cl)cccc1N=C(N)N=C(N)N,i,i,i,51*,i
SMILES,TRPC6 activator,TRPC6 inhibitor,TRPC4 potent,TRPC4 act,TRPC4 block
O=C(Cc1ccccc1)NCCCN1CCN(CCCNC(=O)Cc2ccccc2)CC1,i,i,11*,i,i
CCCCCCCC[n+]1cccc2c3ccccc3ccc21,i,i,i,i,-6*
CCn1c2ccccc2c2cc(/C=N/NC(=O)c3ccc(O)cc3)ccc21,i,i,i,i,i
CN1CCN(NC(=O)c2cccc(Br)c2)CC1,i,i,19*,i,i
CCc1nc(CN2CCCC(C(=O)c3ccc4c5c(cccc35)CC4)C2)c(C)[nH]1 (stereo unspecified),i,i,i,116*,i
CCOC(=O)C1(Cc2ccccc2)CCN(Cc2cnn(C(C)C)c2)CC1,i,i,i,55*,i
N/C(=N\OC(=O)c1ccc2ccccc2c1)c1ccccc1Cl,i,i,i,i,i
CCOC(=O)Cn1c(=O)oc2cc(S(=O)(=O)N3CCCC(C(=O)OCC)C3)ccc21 (stereo unspecified),i,i,i,i,i
CNC(=S)NNC(=O)CSCc1c(Cl)cccc1Cl,i,i,i,i,i
CC1CCN(C(C(=O)NC2CCCCC2)c2cc3c(cc2[N+](=O)[O-])OCO3)CC1 (stereo unspecified),i,i,11*,i,i
CC[n+]1c(/C=C/c2ccc(N(C)C)cc2)ccc2ccccc21,i,i,i,i,i
COc1cccc(CN(C)C(=O)CNC(=O)c2ccc3c(c2)OCO3)c1OC,i,i,i,i,i
O=c1c2cc(Br)ccc2nc(-c2ccc([N+](=O)[O-])cc2)n1O,i,i,i,81*,i
CCc1ccc(N2CC(C(=O)Nc3ccc(S(=O)(=O)N4CCOCC4)cc3)CC2=O)cc1 (stereo unspecified),i,i,i,i,i
CNC(=S)NNC(=O)c1cccn(Cc2cccc(C(F)(F)F)c2)c1=O,i,i,25*,i,i
CN(C)CCNc1nc(-c2ccccc2)nnc1C(F)(F)F,i,i,i,i,i
COc1ccc(CCC(C)NCC2CCCCC2)cc1 (stereo unspecified),i,i,i,i,-7*
Cc1cc(C(=O)COc2cccnc2[N+](=O)[O-])c(C)n1Cc1cccs1,i,i,i,i,i
NCCNC(=O)c1c(NC(=O)c2ccccc2)sc2c1CCCC2,i,i,i,175*,i
S=C1NC(c2ccccc2)=NCN1c1ccc(Cl)cc1,i,i,10*,i,i
CCCN1Cc2cccc(C(=O)N3CCN(c4cc(Cl)ccc4C)CC3)c2C1=O,i,i,15*,i,i
CSc1ccc(S(=O)(=O)NCC(=O)OCC(=O)N(C)Cc2ccccc2)cc1[N+](=O)[O-],i,i,17*,i,i
CC(Oc1ccc(C(=O)c2ccccc2)cc1)C(=O)Nc1ccc(S(N)(=O)=O)cc1 (stereo unspecified),i,i,i,58*,i
COc1ccc(Nc2nnc(Cc3ccncc3)c3ccccc23)c(OC)c1,i,i,i,i,i

# Screens as filed in PubChem BioAssay.
